Laboratory results from ChEMBL document CHEMBL4513216, “Probing the Open Global Health Chemical Diversity Library for Multistage-Active Starting Points for Next-Generation Antimalarials” (ACS Infect Dis, 2020).

test: Toxicity liver stage against HepG2, at 10uM; assay type: cell-based; parameters: test concentration 10 uM, cell line HepG2-A16-CD81EGFP; conditions: human, HepG2-A16-CD81EGFP cells; read-out: INHIBITION
How it was run: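 Uninfected HepG2-A16-CD81EGFP cells, 3 × 10^3 per well, 1536-well, plated on prespotted compound at 10 μM final, parasite-free screening media added to match infected plates; puromycin 10 μM positive, DMSO 0.5% negative; run in parallel with 48 h PbLuc assay at 37 °C, 5% CO2; viability by CellTiter-Glo luminescence, normalized to controls.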

Row | SMILES | cytotoxicity at 10 µM [%]
1 | Cc1cc(C)n(-c2ccc3nnc(C)n3n2)n1 | 17.8
2 | CCc1ccc(OCCn2cccn2)cc1 | 8.95
3 | CCOc1ccc(C(=O)Nc2c(C)nc3cccc(C)n3c2=O)cc1 | 8.99
4 | COC(=O)CC(c1cccnc1)c1oc(C)cc(=O)c1O (stereo unspecified) | -0.191
5 | NC(=O)c1nc(CC(=O)Nc2cccc(C(F)(F)F)c2)no1 | 0.493
6 | CC1=Nc2c(c(=O)[nH]n2C(C)C)C(c2ccc3c(c2)OCCO3)S1 (stereo unspecified) | -1.01
7 | CC(C)c1nn2c(-c3cnn(C)c3)nnc2s1 | -8.75
8 | O=S(=O)(NCC1(c2cccs2)CCOCC1)c1ccc2c(c1)OCCO2 | -1.64
9 | CC(C)NC(=O)C1CCC2(CCNCC2)C1 (stereo unspecified) | 7.18
10 | CC(=O)N1CCCC2(CCN(C(=O)c3nn(C)c4ccccc34)CC2)C1 | 2.26
11 | O=C(NCC1CC1)C1CCC2(CCN(C(=O)c3cccs3)CC2)O1 (stereo unspecified) | -0.979
12 | Cn1cc(CN2C[C@@H]3OCCN(CC4CCCC4)[C@@H]3C2)cn1 | -163
13 | CNC(=O)[C@H]1C[C@@H]2CN(C(=O)c3ccc(C)o3)C[C@@H]2N1S(C)(=O)=O | -2.33
14 | COCC(=O)N1CCC2(C1)c1ccccc1S(=O)(=O)N2CCC(C)C (stereo unspecified) | -4.26
15 | O=C(c1cc[nH]n1)N1CCOCC2(C1)CN(c1ccccc1)C(=O)CO2 (stereo unspecified) | -4.96
16 | O=S(=O)(c1ccc(F)cc1)N1CCCn2cnc(CN3CCCC3)c2C1 | 7.78
17 | O=C(Nc1ccccc1)C1CN(Cc2cccs2)CC12CCOCC2 (stereo unspecified) | 3.09
18 | COCCN1C(=O)C[C@@H]2[C@H]1CCN2C(=O)c1ccc[nH]1 | -1.34
19 | CCOC(=O)CC(c1ccc(OC)cc1)c1c(O)n[nH]c1C (stereo unspecified) | -0.244
20 | CC1=Nc2c(c(=O)[nH]n2C(C)C)C(c2cccs2)S1 (stereo unspecified) | 3.67
21 | Cc1cnc2c(c1NCc1ccncc1)c(=O)n(C)c(=O)n2C | -10.7
22 | COc1nn(C)cc1C(=O)N1CCC(c2nnc(C3CC3)o2)CC1 | 5.14
23 | COCCN1C[C@@H]2CN(c3ncccn3)C[C@@H]2C1=O | -11.9

Row | SMILES | cytotoxicity at 10 µM [%]
24 | CCn1nc(C)c2ncnc(NCCn3cccn3)c21 | 7.73
25 | COc1c(C(=O)NCc2cccnc2)nnn1Cc1ccc(C)cc1 | 11.8
26 | CN1CCCC1c1nccnc1-c1ccc(C(=O)O)cc1 (stereo unspecified) | 11
27 | COc1ccccc1C1Cn2c(C)cnc2CN1Cc1c[nH]nc1C (stereo unspecified) | 2.79
28 | O=C(CN1CCC(c2cc(=O)n3c(n2)CCCCC3)CC1)N1CCCC1 | 4.62
29 | Fc1ccccc1OCCc1cc(C2CCNC2)n[nH]1 (stereo unspecified) | -26.8
30 | CN1CCC(Cc2cc(Nc3ccccn3)ncn2)CC1 | -23.4
31 | Cc1cc(F)c2c(c1)CCCN2Cc1cc(=O)n(C)c(=O)n1C | 8.1
32 | CCC1(CC)CC(=O)N(CC(O)c2ccc(F)cc2)C1=O (stereo unspecified) | -0.438
33 | CC(CN1CCOCC1)NC(=O)N1CCCC1 (stereo unspecified) | 0.651
34 | Cc1ccc(C)c(CN(CC(N)=O)C(C)C)c1 | 0.477
35 | COc1ccc(NCCC(=O)NCc2cccnc2N(C)C)cc1 | -2.06
36 | CCNC(=O)NCc1ccc(-n2ccc(C(F)(F)F)n2)cc1 | -4.7
37 | N#CC1(NC(=O)c2cc(Cl)c3c(c2)OCCCO3)CCC1 | -8.42
38 | CS(=O)(=O)NC1CCN(C(=O)c2cc3ccccc3s2)C1 (stereo unspecified) | 6.65
39 | CC(C)N(CC(N)=O)Cc1c(Cl)ccc2cccnc12 | 11.8
40 | O=C(NCC1(O)CCOCC1)c1ccn(-c2ccccc2F)n1 | -0.636
41 | Nc1nccnc1C(=O)NC1CCN(Cc2ccccc2)C1 (stereo unspecified) | 11.9
42 | NCC(CO)Cc1cccc(OC(F)(F)F)c1 (stereo unspecified) | 3.2
43 | CSc1ccc(NC(=O)Cn2cc(N)cn2)cc1 | 0.14
44 | O=c1ccc(S(=O)(=O)N2CCCC2)cn1CC1CCCCO1 (stereo unspecified) | -0.983
45 | O=C(C1CC(c2ccccc2)=NO1)N1CCCCc2ccccc21 (stereo unspecified) | 3.17
46 | CCc1nnc2n1CCN(C(=O)C(C)Oc1cccc(C#N)c1)C2 (stereo unspecified) | 0.855

Row | SMILES | cytotoxicity at 10 µM [%]
47 | c1ccc(-n2cncn2)c(CNCCn2cccn2)c1 | -4.29
48 | Cc1cc(NCCNc2ccc(C#N)cn2)nc(C)n1 | 4.42
49 | CC(C)(C(=O)NCc1ccccc1F)n1cc(Br)cn1 | 0.296
50 | O=C(COCC1CC1)N1CCN(C(=O)Cc2ccccn2)CC1 | 10.3
51 | O=C(C1SCCc2sccc21)N1CCN(C2CC2)C(=O)C1 (stereo unspecified) | 3.24
52 | Cc1ccc(NC(=O)N2CCOC(C(N)=O)C2)cc1C(F)(F)F (stereo unspecified) | -146
53 | COc1ccc(CNCCc2cc(F)cc3c2OCOC3)cc1OC | -6.9
54 | CC(C)OCCN1CCN(C(=O)c2cccc(-n3cccn3)n2)CC1 | -3.88
55 | CCCS(=O)(=O)NC(=O)c1sc(C2CCCC2)nc1C | 0.521
56 | CCN(C(=O)c1cc2c([nH]c1=O)CCCC2=O)C1CCCCC1 | -4.07
57 | Cc1n[nH]cc1CNC(C(=O)N1CCCCC1)c1ccccc1 (stereo unspecified) | 8.37
58 | CCN(CC)S(=O)(=O)CCNC(=O)c1cc2cccc(F)c2o1 | -3.12
59 | CCNC(=O)C1CCCN(Cn2nc(C(C)(C)C)ccc2=O)C1 (stereo unspecified) | 10.1
60 | CCc1sc(C(=O)Nc2cnn(CC(N)=O)c2)cc1C | -2.68
61 | Cn1cc(CNCCNc2ncc(Cl)cc2Cl)cn1 | -6.42
62 | CN(Cc1ccc2c(c1)OCO2)C(=O)C1CC(c2cccc(F)c2)=NO1 (stereo unspecified) | 10.7
63 | COC(=O)CC1CN(Cc2c(Cl)ccc3cccnc23)CCO1 (stereo unspecified) | 8.36
64 | CN(CCN1CCOC1=O)CC(=O)Nc1ccc(Cl)c(C(F)(F)F)c1 | -46.5
65 | CS(=O)(=O)c1nnc(NC(=O)CCc2cccc(Cl)c2)[nH]1 | -20.4
66 | CCN(CC1CN(CCc2ccccn2)CCO1)c1cccnn1 (stereo unspecified) | -6
67 | CC(=O)N(C)CC(=O)Nc1cccc(N2CCN(CC3CC3)CC2)c1 | 1.75
68 | Cc1ccc2c(c1)OCCCC2NCc1nnc2n1CCCCC2 (stereo unspecified) | -7.89
69 | CN(Cc1cccc(Cl)c1)S(=O)(=O)N1CCOCC1 | -8.2

Row | SMILES | cytotoxicity at 10 µM [%]
70 | COCCn1c2c(ccc1=O)CCN(C(=O)Cc1cccs1)CC2 | 1.44
71 | Cc1noc([C@H]2C[C@H]3CN(C(=O)Cc4ccsc4)CC[C@H]3O2)n1 | -1.68
72 | COCCN1C[C@H]2[C@@H](C1)N(C(=O)CCc1ccccc1)CC[C@H]2OC | 4.78
73 | CC(C)CCNC(=O)C(c1cccc(F)c1)N(C)C (stereo unspecified) | -5.77
74 | COc1cc(CN2CCCC2)ccc1OC12CCCN(CC1)C2 (stereo unspecified) | -2.87
75 | CN(Cc1ccccc1CN1CCCC1)C(=O)c1c(O)cccc1O | -5.84
76 | CCN(Cc1nc(C)no1)C(=O)C1CC(=O)N(Cc2ccccn2)C1 (stereo unspecified) | 4.78
77 | CN(Cc1ccccn1)C(=O)c1cc(CN2CCC(O)CC2)on1 | 0.852
78 | Cc1ccc2nc(C(=O)N3CCC(CCn4cccn4)CC3)cn2c1 | -18.3
79 | CCn1c(CN(C)C)nnc1C1CCN(Cc2cnc(C)nc2)CC1 | 4.6
80 | Cc1ccc2c(c1)SCC(=O)N2CC(=O)N1CCCC1c1nccs1 (stereo unspecified) | 12.4
81 | O=C(O)[C@@H]1CN(C(=O)CCCc2ccc(F)cc2)C[C@H]1C1CC1 | 0.832
82 | Cc1noc(C)c1CCC(=O)N1CCOCC1CC(=O)N1CCCC1 (stereo unspecified) | 0.282
83 | Cc1cnn(C(C)C2CC2)c1NC(=O)c1ncccc1O (stereo unspecified) | 7.4
84 | CCN(C)CC(=O)N1CCc2nc(NC)nc(C(=O)N3CCCC3)c2C1 | -120
85 | CCN1CC(C(=O)N(C)Cc2cc3cc(F)ccc3[nH]2)CC1=O (stereo unspecified) | 0.782
86 | COCc1cc(CNC(=O)c2c(C)cc(C)[nH]c2=O)n[nH]1 | -4.69
87 | CCCc1nc(CN(CC)C(=O)c2onc3ccccc23)no1 | 9.67
88 | Cc1ccccc1N1CCCN(C(=O)c2nn(C)cc2Cl)CC1 | -4.78
89 | O=C1CCNC(=O)N1CC(=O)N1CCC1c1ccc(F)cc1 (stereo unspecified) | 7.46
90 | CNc1nc(C)c(C(=O)N2CCCCC2CCc2ccccc2)s1 (stereo unspecified) | 2.24
91 | Cn1cc(Cl)c(C(=O)N2CCCN(C3Cc4ccccc4C3)CC2)n1 | -4.86
92 | O=C(Nc1ccc2c(c1)OCCO2)N1CCCN(Cc2cccs2)CC1 | 3.45

Row | SMILES | cytotoxicity at 10 µM [%]
93 | Cc1cccnc1CC(C)N(C)C(=O)c1ccoc1C (stereo unspecified) | -12.6
94 | COCCN1CCC(CN(CC2CCCO2)C(=O)CCNC(C)=O)CC1 (stereo unspecified) | -5.99
95 | Cc1ccc(C(=O)N2CCN(S(C)(=O)=O)CC2)cc1N1CCNC1=O | -5.07
96 | COCCN(C)C[C@@H]1CN(C(=O)c2ccoc2)C[C@@H]1CO | -18.4
97 | COCCCNC(=O)CN(C)C1CCCN(c2cccnn2)C1 (stereo unspecified) | -2.51
98 | Cc1ccsc1CNC(=O)N(C)Cc1cnn(C)c1 | -6.25
99 | CN1CCOC(CN(C(=O)CCCn2cccn2)c2nccs2)C1 (stereo unspecified) | -22.7
100 | CN1CC(C(=O)Nc2ccc(OCC(F)(F)C(F)F)nc2)CC1=O (stereo unspecified) | -8.64
101 | CC(C)(C(N)=O)N1CCN(C(=O)c2ccn(-c3cccc(Cl)c3)n2)CC1 | -13.3
102 | Cc1cnn(CC(=O)N2CCCN(c3ncccc3C#N)CC2)c1 | -4.37
103 | O=C(NCCOC1CCCCC1)c1ccc(-c2ccco2)[nH]c1=O | -8.08
104 | CN(Cc1cccc(F)c1)C(=O)CN1CCOC(Cn2cccn2)C1 (stereo unspecified) | -8.21
105 | COCCNc1cc(C2CCCNC2)ccn1 (stereo unspecified) | -7.17
106 | CCOC(=O)[C@]12CCCN(Cc3nccs3)C[C@H]1CN(CCOC)C2 | 1.36
107 | CCN(C)c1ncnc2c1CCN(Cc1ccsc1)CC2 | 1.69
108 | CN1[C@@H](C(=O)NCC2CC2)C[C@H]2CN(Cc3ccsc3)C[C@H]21 | -0.213
109 | CCNc1nc2cn(-c3ccc(CC)cc3)c(=O)c-2c[nH]1 | -3.31
110 | CNc1nc2cn(Cc3ccc(Cl)cc3)c(=O)c-2c[nH]1 | 8.93
111 | COC1C[C@@H]2CN(C(=O)c3cc4cccc(F)c4[nH]3)C[C@@H]2C1 (stereo partly specified) | 1.51
